A selection: hits, their analogues and other compounds. The true share with any hit is near 1.5%.
EBNA-1 inh: blocks EBNA-1 binding to DNA; EBNA-1 DNA binding, fluorescence polarization; inhibition, % at 14.8 µM; 0.34% of 300,000 active; AID 1950; in the data active = inhibition above about 28%
LANA-H2B inh: blocks KSHV LANA binding to histone H2A/H2B | 0.6% of 320,000 active | inhibition, % (test concentration not listed) | AID 2629 | Q9QR71 | cell-free LANA-H2A/H2B peptide, fluorescence polarization; in the data active = inhibition mostly above about 10%, no sharp cut-off; inactive = mostly below about 6.7%
A1 inh: inhibitors of the anti-apoptotic protein A1, read as caspase activation. MEF A1-2A-BIM cells, Caspase-Glo 3/7 luminescence, 3 h; percent of clofoctol response, vehicle zero. caspase activation, % (no concentration beside the values). 0.066% of 330,000 active. AID 2462;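 active = over half of replicate activation scores above 10%, or exactly half above 10 with the replicate mean above 10; inconclusive = replicate mean below 10 yet half the replicates above 10; inactive = over half of replicates below 10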
ZTA DNA inh: blocks Epstein-Barr virus ZTA, an EBNA-1 counter-screen | ZTA-DNA binding, fluorescence polarization | inhibition, % at 11 µM | 0.15% of 320,000 active | AID 2234; in the data active = inhibition above about 33%
HNF4A DNA FP: change in binding of human HNF4 alpha to DNA; 0.3% of 360,000 active; P41235; activity change, % at 10 µM; HNF4a-FITC DNA binding, fluorescence polarization, 1 h; in the data active = activity change above about 30%, passing the limit was not always enough
Target sequence (P41235 whole entry, looked up): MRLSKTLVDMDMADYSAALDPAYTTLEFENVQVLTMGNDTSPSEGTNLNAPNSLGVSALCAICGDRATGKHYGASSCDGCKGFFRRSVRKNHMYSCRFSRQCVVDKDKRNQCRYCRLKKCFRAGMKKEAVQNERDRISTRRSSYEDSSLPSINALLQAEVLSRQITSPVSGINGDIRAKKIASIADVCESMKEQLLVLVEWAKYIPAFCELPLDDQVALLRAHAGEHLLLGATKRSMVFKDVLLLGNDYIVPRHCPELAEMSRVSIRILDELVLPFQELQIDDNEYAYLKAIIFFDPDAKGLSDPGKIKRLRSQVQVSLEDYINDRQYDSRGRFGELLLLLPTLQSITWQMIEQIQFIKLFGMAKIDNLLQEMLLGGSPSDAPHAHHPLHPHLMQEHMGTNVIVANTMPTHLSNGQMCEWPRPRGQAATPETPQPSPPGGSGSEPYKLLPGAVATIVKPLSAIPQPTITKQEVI
CSN deneddyl inh: inhibitors of human CSN-mediated cullin deneddylation | Q92905 | Purified CSN, SCF-Nedd8-OG deneddylation, fluorescence polarization | inhibition, % at 12.5 µM | 0.38% of 360,000 active | AID 651999;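 active = pattern-corrected inhibition above about 35%, with an unprinted fluorescence ratio check between 0.5 and 1.5, limit read from the data, passing the limit was not always enough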;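 also: 0% = enzyme with substrate and 100% = substrate without enzyme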
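Material: purified human Csn5 enzyme expressed in HEK293T cells / Medium: Tris buffer pH 7.5, NaCl, DTT, Tween-20, trehalose, ovalbumin / Compound dosing: 12.5 µM single point / Schedule: 90 min incubation of compound, enzyme and substrate at room temperature / Signal: fluorescence polarization of the substrate / Control set: no-enzyme wells high, enzyme-with-substrate wells low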
The depositor's hits bear a star; u = inconclusive; x = no result given; + = active, no number.

SMILES | EBNA-1 inh | LANA-H2B inh | A1 inh | ZTA DNA inh | HNF4A DNA FP | CSN deneddyl inh
CCN(CC)CCNC(=O)C(=O)Nc1cc2c3c(c1)CCC(=O)N3CCC2 | -10 | 0.9* | -1 | -21 | -5 | 2
Cc1cc(C)cc(-n2ccnc2SCC(=O)c2c(N)n(C3CC3)c(=O)[nH]c2=O)c1 | x | -3 | 0 | 2 | 1 | 2
COc1ccc(C(C(=O)NCCC(C)C)N(CCO)C(=O)c2snc(C(N)=O)c2N)cc1 (stereo not drawn) | -15 | 23* | -1 | -13 | -4 | -4
CCN(CC)c1ccc2nc3ccccc3[n+](CC)c2c1 | 174* | 1 | -1 | + | -2 | -6
CC(=O)c1cccc(NS(=O)(=O)N(C)C)c1 | 6 | -4 | -1 | -7 | 50* | 0
COc1ccc2oc3c(ccc[n+]3C)c(=O)c2c1 | x | x | x | x | 5 | 0
O=C(CSc1ccc(F)cc1)Nc1ccc2c(c1)C(=O)NC2=O | -7 | 0 | 0 | 5 | -1 | -7
CCN(CC)c1ccc2nc3ccc(N)cc3[n+](-c3ccccc3)c2c1 | x | x | x | x | -28 | -70
CCCc1cc(-n2ccnc2)n2c(nc3ccccc32)c1C#N | -2 | -4 | 0 | 5 | 59* | 31
CC(C)(C)c1ccc(Oc2ccc(N)cn2)cc1 | -5 | 3 | 0 | 1 | 64* | -78
CN1C(=O)c2cccc3c(Cl)ccc(c23)C1=O | 4 | 1 | 0 | 4 | -6 | 0
COC(=O)c1cccc(NC(=O)c2cccnc2C(=O)O)c1C | -5 | -4 | -1 | -8 | 5 | -3
COC(=O)CSc1ncccc1-c1nc2ccccc2[nH]1 | -3 | -2 | -2 | 11 | 1 | 1
COc1ccc2[nH]c(=O)c(CN(Cc3ccccc3)C(=S)NCC3CCCO3)cc2c1 (stereo not drawn) | 8 | -1 | 0 | 19 | -6 | -5
COC(=O)CC1=C(C(=O)OC)C(c2cc(OC)c(OC)cc2OC)C(C#N)=C(N)O1 (stereo not drawn) | -6 | 14* | 0 | -13 | 2 | 0
COc1ccccc1N1CCN(C(=O)c2cc3cc(C)ccc3[nH]2)CC1 | -7 | 15* | 0 | -21 | -2 | 1
CSc1cccc(NC(=S)N(CCCN2CCCC2)Cc2cccn2Cc2ccc(Cl)cc2)c1 | -26 | 13* | 0 | -21 | 1 | 3
CC(=O)c1ccc(NC(=O)C(C)Sc2nnc(-c3ccncc3)n2C2CC2)cc1 (stereo not drawn) | x | 1 | -1 | x | 0 | -7
O=C1c2ccccc2[C@@H]2CC(O)C(O)CCN12 (stereo partly drawn) | x | x | x | x | 6 | -7
CN(Cc1c(C(=O)N2CCCCCCC2)nc2ccc(Cl)cn12)C1CCOC1 (stereo not drawn) | x | 19* | 2 | x | 0 | 0
COc1ccccc1-c1cc(C(=O)NCCCN2CCOCC2)no1 | 6 | 5 | 1 | 9 | -1 | 3
Cc1cc(NC(=O)CCC(=O)N(CC(=O)NC2CCCC2)c2ccccc2)no1 | 7 | 22* | 1 | -18 | -4 | 0
CCN(CC)C(=O)CSc1ccc(C(F)(F)F)cc1[N+](=O)[O-] | 10 | -1 | 1 | 6 | 1 | -3
COc1ccccc1C(=O)NCC(=O)OC(C)C(=O)N(C)C1CCCCC1 (stereo not drawn) | x | 19* | 1 | 7 | 3 | 2
O=C(NCC1COc2ccccc2O1)c1cccc(S(=O)(=O)N2CCOCC2)c1 (stereo not drawn) | x | 26* | 0 | 5 | 0 | -3
COc1ccc(NS(=O)(=O)c2ccc(N3CCOCC3)c(N)c2)cc1 | x | -2 | -2 | -6 | 4 | 4
O=C(Nc1cccc2cccnc12)c1csc([C@@H]2O[C@H](CO)[C@H](O)[C@H](O)[C@H]2O)n1 | x | x | x | x | 2 | 4
CCc1nnc(NC(=O)CSc2ccc(-c3ccc(F)cc3)nn2)s1 | 5 | 0 | 0 | -2 | x | x
CCn1cc(C(=O)OCC(=O)c2cc(C)n(-c3cccc(C(F)(F)F)c3)c2C)c(=O)c2ccc(C)nc21 | 8 | 54* | 1 | 7 | 0 | 3
CCn1c(CSc2nc3ccccc3[nH]2)nc2cc(C(=O)O)ccc21 | 19 | 3 | 0 | 29 | 3 | -1
